70 compounds from ChEMBL document CHEMBL4513216, “Probing the Open Global Health Chemical Diversity Library for Multistage-Active Starting Points for Next-Generation Antimalarials” (ACS Infect Dis, 2020) can be followed below.

SMILES strings stand for the structures.

This series is described as follows: Toxicity liver stage against HepG2, at 10uM. The class given is cell-based. More on the design: test concentration 10 uM, cell line HepG2-A16-CD81EGFP. The settings on record: human, HepG2-A16-CD81EGFP cells; read-out: INHIBITION
A digest of the protocol:
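Uninfected HepG2-A16-CD81EGFP cells, 3 × 10^3 per well, 1536-well, plated on prespotted compound at 10 μM final, parasite-free screening media added to match infected plates; puromycin 10 μM positive, DMSO 0.5% negative; run in parallel with 48 h PbLuc assay at 37 °C, 5% CO2; viability by CellTiter-Glo luminescence, normalized to controls.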
In the case of `NC(=O)CCS(=O)(=O)Cc1ccc(OCC(F)(F)F)cc1`, the cytotoxicity at 10 µM is -4.16%.
To `O=C(NCC1CC[C@@]2(CNCCOC2)O1)c1cnccn1` (stereo not given in full) belongs 9.44%.
To `Cc1ccc2c(n1)N(C)CCN(C(=O)NC(C)C)C2` belongs -3.38%; to `COCc1cccc(NC(=O)NCc2ncc(C)c(OC)c2C)c1`, -1.21%.
Turning to `c1ccc(Cn2ccnc2CN2CCCC2c2noc(C3CC3)n2)cc1` (stereo not given), the cytotoxicity at 10 µM was -0.818%.
With `Cc1ccc(NC2CCN(C(=O)CC3CCCO3)CC2)nn1` (stereo not given) the figure was -10.5%.
To `CC(C)(C)c1nc(CN(CCC2CCCCC2)CC(N)=O)no1` belongs -3.08%; to `O=C(C(CNCc1ccsc1)c1ccccc1)N1CCOCC1` (stereo not given), -7.32%.
For the compound `Cc1cc(C)nc(N2CCC(c3cncc(-n4ccnc4)n3)CC2)n1`, the cytotoxicity at 10 µM is -8.66%.
For `CCC1CN(Cc2nc(C(C)C)no2)CCC(=O)N1Cc1ccccc1` (stereo not given), the cytotoxicity at 10 µM is 5.08%.
On to `CC(C)=CCS(=O)(=O)Cc1noc(CC(C)C)n1`, for which the cytotoxicity at 10 µM was -4.59%.
Take `CN1CCCC(c2cncc(C(=O)NCc3ccccc3Cl)n2)C1` (stereo not given): the cytotoxicity at 10 µM was -2.82%.
For the compound `CCOCCCNC(=O)C(NC(=O)Cc1cccs1)c1ccccc1` (stereo not given), the cytotoxicity at 10 µM amounted to 12.3%.
With `Cc1ccccc1CCC1CCCN(C(=O)Cc2cc(=O)[nH]c(N)n2)C1` (stereo not given), the cytotoxicity at 10 µM is 4.6%.
With `CC(C)NC(=O)C1CN(C(=O)Nc2ccccc2)CC12CCOCC2` (stereo not given) the figure was 4.58%; with `Cc1cc(CN(C)C2CCCN(Cc3noc(C4CC4)n3)C2)on1` (stereo not given), -1.68%.
As to `COc1cccc(CNC(=O)CCOc2ccccc2C)c1`, the cytotoxicity at 10 µM was -1.2%.
With `Cc1ccn(Cc2nc(CC(C)C)no2)c(=O)c1` the figure was 6.21%; with `Clc1cccc(Cl)c1-c1nnc(CNCCn2cccn2)o1`, -6.46%.
As for `O=c1c2cn[nH]c2nc(SCCN2CCOCC2)n1-c1ccccc1`, the cytotoxicity at 10 µM is 0.219%.
In the case of `Cn1ccnc1C(=O)N1C[C@@H]2CCN(c3cnccn3)C[C@@H]2C1`, the cytotoxicity at 10 µM was -97%.
Take `COc1cccc(CNCCNS(=O)(=O)Cc2ccccc2)c1`: the cytotoxicity at 10 µM came out at 13.4%.
Regarding `CC(C)c1nc(CNc2ccc(CCO)cc2)cs1`, the cytotoxicity at 10 µM turned out to be 20.1%.
With `O=C(c1ccc(O)cc1)N1C[C@@H]2OCCN(c3ncccn3)[C@@H]2C1`, the cytotoxicity at 10 µM worked out at 6.72%.
Regarding `O=C(O)[C@]12CCCN(Cc3ccsc3)C[C@H]1CN(c1ncccn1)C2`, the cytotoxicity at 10 µM was -144%.
With `Cc1cc(CNCc2c(C)n(CC(C)C)c3ccccc23)[nH]n1` the figure was -1.63%; with `Cc1cccc(-c2noc(CN3CCCC3Cn3cncn3)n2)c1` (stereo not given), 0.983%; with `N#Cc1cccc(CN(CCO)Cc2ccsc2)c1`, 19.6%.
`CNS(=O)(=O)c1cccc(C(C)NCc2cccc(C)c2C)c1` (stereo not given): the cytotoxicity at 10 µM came to 9.44%.
As to `c1ccc(-c2ncn(CCCN3CCOCC3)c2-c2ccncc2)cc1`, the cytotoxicity at 10 µM is -7.64%.
Regarding `Cc1sc2nc(SC(C)c3nc(C(C)C)no3)nc(N)c2c1C` (stereo not given), the cytotoxicity at 10 µM is -2.4%.
As for `CCN1CCN(c2ccc(F)cc2C(C)NCc2ccnn2C)CC1` (stereo not given), the cytotoxicity at 10 µM is -8.33%.
Regarding `COCCn1cc(C(=O)N2CCCC2c2noc(C)n2)ccc1=O` (stereo not given), the cytotoxicity at 10 µM is -9.8%.
With `CCC(C)(C)NC(=O)CSCc1ccc(S(=O)(=O)N(C)C)o1` the figure was 5.94%; with `COCCN1CCc2cc(C(=O)N(C)C)c(NCC3CC3)nc2CC1`, 4.44%; with `CC(C)C[C@H](N)C(=O)N1CCSc2ccccc2C1`, 0.318%.
To `NC(=O)Cn1nc(-c2ccccc2F)ccc1=O` belongs -7.69%.
On to `O=C1N[C@@H]2CCN(C(=O)c3ccccc3)[C@@H]2C(=O)N1Cc1ccccc1`, for which the cytotoxicity at 10 µM is -1.84%.
Take `Cc1ccc(CNCc2c(C(C)C)nn(C)c2N2CCOCC2)s1`: the cytotoxicity at 10 µM was -3.03%.
With `COc1cc(CNC(=O)c2cc(S(C)(=O)=O)ccc2C)ccn1` the figure was -1.65%.
`Cc1noc(C)c1CN1CC[C@H]2C[C@H](c3ccncn3)O[C@@H]2C1`: the cytotoxicity at 10 µM is -69.5%.
Take `CCCC(C#N)NC(=O)Cc1csc(CC)n1` (stereo not given): the cytotoxicity at 10 µM is -2.08%.
Regarding `Cc1ccc(NC2CCN(C(=O)c3ccc(F)c(C)c3)CC2)nn1`, the cytotoxicity at 10 µM was determined as 2.37%.
For `CCOCC(=O)N1C[C@@H]2COC[C@H](c3nc(C)no3)[C@@H]2C1`, the cytotoxicity at 10 µM was -11.1%.
With `Cc1nc(CN2CCCC(N(C)Cc3nnc(C4CC4)o3)C2)no1` (stereo not given) the figure was -24.2%.
`O=C([C@@H]1Cc2[nH]cnc2CN1CC1CC1)N1CCCC1`: the cytotoxicity at 10 µM is 2.5%.
To `Cc1nccnc1N1CC[C@@H](NC(=O)c2cnccn2)[C@H](O)C1` belongs -11.3%; to `CS(=O)(=O)c1ccc(CN2C[C@@H]3OCC(=O)N(CC(N)=O)[C@@H]3C2)cc1`, 2.67%; to `COc1cc(N2CCC3(CCCN(C(=O)c4cnccn4)C3)C2)ncn1` (stereo not given), -2.48%.
With `CC(O)(CNC(=O)c1cccnc1-n1cccn1)c1ccco1` (stereo not given) the figure was 3.09%; with `Cc1ccc(OCC2CCCN(c3nc(CO)cs3)C2)cc1` (stereo not given), 5.4%; with `CC(C)NC(=O)CC1COC2(CCN(Cc3ccccc3)CC2)C1` (stereo not given), 6.38%.
`Cc1ccc(N(C)S(=O)(=O)c2cc(C(=O)O)cs2)cc1`: the cytotoxicity at 10 µM came to 0.0898%.
`CC(C)(C)N1CC(C(=O)N2CCN(CCc3ccccc3)CC2)CC1=O` (stereo not given): the cytotoxicity at 10 µM came to 23.4%.
On to `CCN1CC2(CC1=O)CN(C(=O)c1cccs1)CCN(C(=O)N(C)C)C2` (stereo not given), for which the cytotoxicity at 10 µM is 2%.
Consider `Cc1ccc(CN2CC[C@H]3C[C@H](C(=O)N4CCCO4)O[C@@H]3C2)o1`, for which the cytotoxicity at 10 µM was 7.11%.
`CCOc1cccc(NC(=O)c2cscn2)n1`: the cytotoxicity at 10 µM is -3.59%.
Turning to `CCc1nc(C2CCCN2C(=O)c2csc(COC)n2)no1` (stereo not given), the cytotoxicity at 10 µM was found to be 1.04%.
With `Cn1ncnc1NS(=O)(=O)c1ccccc1`, the cytotoxicity at 10 µM stood at 8.26%.
On to `Cc1[nH]ccc1C(=O)N(Cc1ccc(O)cc1)CC1CC1`, for which the cytotoxicity at 10 µM worked out at 6.99%.
Regarding `CSc1ncc(C(=O)N(C)C(C)Cc2ccccn2)cn1` (stereo not given), the cytotoxicity at 10 µM is 15.9%.
In the case of `NC(=O)NC(=O)CCn1ccc(-c2ccsc2)n1`, the cytotoxicity at 10 µM was 8.56%.
Turning to `CN(Cc1cncnc1)[C@H]1CN(Cc2ccco2)[C@@H]2CCCO[C@@H]21`, the cytotoxicity at 10 µM is -78.7%.
With `Cc1ccc(OCCCC(=O)NC(C)c2ccc(S(N)(=O)=O)cc2)cc1` (stereo not given), the cytotoxicity at 10 µM was -2.69%.
To `COc1c(C)cnc(CSc2nnc(N3CCCC3)s2)c1C` belongs -13.1%; to `CN(C(=O)c1ccc[nH]1)C1CC(=O)N(Cc2ccccc2)C1=O` (stereo not given), 8.02%; to `CN(C)S(=O)(=O)N1C[C@H]2CCC[C@@]2(COc2cccnc2)C1`, 11.8%.
With `N#Cc1nc(COc2ccc3c(c2)OCO3)oc1N1CCCC1` the figure was -42.7%; with `O=C(CN1CCOc2ccc(Cl)cc21)NCCCn1cccn1`, -0.174%.
To `CC(C)c1ocnc1C(=O)NC(c1nnc2n1CCNCC2)C(C)C` (stereo not given) belongs -9.72%.
